Read-outs that look alike come from different tables or passages of the source.
How the values were obtained:
DDAH = DDAH (Homo sapiens, UniProt O94760); assay: High throughput screen for DDAH inhibitors; assay type: biochemical; conditions: primary hits of the screen of about 130,000 small molecules
How it was run: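 Purified recombinant human DDAH1 was used in a DDAH activity assay to screen a library of about 130,000 small molecules. Activity was monitored by colorimetric and fluorometric assays. Hits were compounds inhibiting DDAH by more than 30%. Primary hits were then validated with orthogonal colorimetric and fluorimetric activity assays.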

[1] = target: recombinant human DDAH1 (rhDDAH1) (Homo sapiens, UniProt O94760); assay: Colorimetric microplate DDAH activity assay; assay type: biochemical
recombinant human DDAH1 (rhDDAH1), sequence (O94760 whole entry): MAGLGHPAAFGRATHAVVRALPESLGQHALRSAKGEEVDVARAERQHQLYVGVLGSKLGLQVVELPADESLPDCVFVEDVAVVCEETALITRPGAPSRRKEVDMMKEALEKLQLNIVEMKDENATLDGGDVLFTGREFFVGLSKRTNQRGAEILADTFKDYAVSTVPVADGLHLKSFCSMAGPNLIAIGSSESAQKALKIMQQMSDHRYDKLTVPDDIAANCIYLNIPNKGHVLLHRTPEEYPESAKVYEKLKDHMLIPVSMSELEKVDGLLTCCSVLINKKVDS

[2] = test system: human microvascular endothelial cells; assay: Intracellular ADMA in human endothelial cells; assay type: cell-based; conditions: 20 μM, 24 hours
How it was run: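 HMEC-1 microvascular endothelial cells in serum-free DMEM got test compound (20 μM final), a known DDAH1 inhibitor as control, or DMSO vehicle for 3 h. Medium was then switched to DMEM with 10% FBS, 4mM HEPES and penicillin/streptomycin (pH 7.6), 37°C/5% CO2, until 24 h. Cells were washed and lysed; protein measured by Coomassie; intracellular ADMA by ELISA. Duplicate experiments; unpaired t-test versus vehicle.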

[3] = Serum ADMA levels in mice in vivo; design: species or system mouse; conditions: C57BL/6J mice; 30 mg/kg/day subcutaneous; 5-week study period
[4] = single oral dose of 30 mg, cited from earlier work
rhDDAH1 [5] = target: T1, rhDDAH1 (Homo sapiens, UniProt O94760); assay: Surface plasmon resonance enzyme-drug binding study; conditions: 12.5–100 μM; rhDDAH1 amine coupled to CM5 chip; pH 6.5
T1 sequence (O94760 whole entry): as above
How it was run: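 rhDDAH1 was purified with HEPES elution (10mM HEPES in PBS) to avoid competing amines, then amine-coupled to a CM5 chip. Test compound from a DMSO stock, or DMSO vehicle, was diluted in 100mM Na2HPO4, pH 6.5. It was passed over the chip at 4 concentrations (serial dilution, 12.5–100 μM). Binding was followed in real time as sensorgram peaks, in duplicate experiments.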

rhDDAH1 [6] = target: T1, rhDDAH1; assay: Reversibility study by inhibitor dilution; assay type: biochemical; conditions: DDAH 30 μM pre-incubated with inhibitor, serially diluted
How it was run: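 DDAH (30 μM, 100-fold above the enzymatic assay concentration) was pre-incubated with test compound at three concentrations, then diluted. Recovery of enzymatic activity was read by fluorometric DDAH assay, with a known DDAH1 inhibitor as control.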

HMVECs [7] = assay: Western blot of DDAH1 and DDAH2 expression in HMVECs; assay type: cell-based, human; conditions: 3–100 μM for 24 hours
[8] = test system: primary human microvascular endothelial cells (HMVECs); assay: Intracellular NOx in endothelial cells; assay type: cell-based; conditions: 24 hours; lysates, normalized to total protein
How it was run: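 Primary HMVECs were exposed to vehicle or various concentrations of test compound for 24 h, with a selective DDAH1 inhibitor as control. Total nitrite (NOx) in cell lysates was measured by Griess reaction and normalized to total protein. Values come from duplicate experiments.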

HMVECs [9] = assay: Western blot of eNOS and phospho-eNOS in HMVECs; assay type: cell-based, human; conditions: HMVEC lysate, normalized to β-actin
How it was run: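 Endothelial cell lysates (20 μg) from cells exposed to test compound or vehicle were analysed by Western blot for total eNOS and phospho-eNOS. VEGF (50 ng/mL) served as positive control for eNOS phosphorylation. Bands were normalized to β-actin.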

[10] = test system: human saphenous vein segments; assay: NOx release from human saphenous vein segments; conditions: 24 hours; in the presence or absence of A23187 (0.5 μM); omeprazole 3–100 μM, L-257 100 μM
How it was run: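 Saphenous vein segments harvested during CABG surgery were rinsed in lactated Ringer's solution, cut into 0.5 cm pieces and held in endothelial cell medium. They were kept basal or stimulated with A23187 (0.5 μM) for 24 hours with test compound, a reference DDAH1 inhibitor or vehicle. Griess reaction measured total nitrite (NOx) in the conditioned medium. Duplicate experiments, mean ± SEM, one-way ANOVA with Bonferroni post-test versus vehicle.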

mouse thoracic aorta = assay: Vascular reactivity of isolated mouse thoracic aorta ex vivo; conditions: aorta exposed for 24 hours
[11] = IC50, 8 point concentration range 0.78–100 μM, Mean ± SEM, triplicate

DDAH, sequence (O94760 whole entry): as above

## COc1ccc2[nH]c([S+]([O-])Cc3ncc(C)c(OC)c3C)nc2n1 (stereo not shown) [Tenatoprazole, tenatoprazole]
DDAH
  inhibition of DDAH in high throughput screen: more than 30%
[1]
  IC50: 61 ± 1.5 µM

## Cc1c(OCC(F)(F)F)ccnc1C[S+]([O-])c1nc2ccccc2[nH]1 (stereo not shown) [Lansoprazole, lansoprazole]
DDAH
  inhibition of DDAH in high throughput screen: more than 30%
[2]
  increase of intracellular ADMA compared to vehicle control: ~ 30%
[3]
  increase of serum ADMA compared to vehicle control: about 20%
[4]; read-out: maximum plasma concentration (Cmax)
  Cmax: 2 to 6 µM
[4]
  time to maximum plasma concentration: ≤ 3 h

## COc1ccc2[nH]c([S+]([O-])Cc3ncc(C)c(OC)c3C)nc2c1 (stereo not shown) [Omeprazole, omeprazole]
DDAH
  inhibition of DDAH in high throughput screen: more than 30%
[1]; [11]
  IC50: 58 ± 5 µM
[1]; IC50, IC50 value used to set the concentrations of the reversibility study
  IC50: ~60 µM
rhDDAH1 [5]
  binding to DDAH (SPR sensorgram): direct interaction between the PPI and DDAH
rhDDAH1 [6]
  reversibility of inhibition of DDAH enzymatic activity upon dilution: rapid and almost complete reversibility
HMVECs [7]
  protein expression of DDAH1 and DDAH2: neither regulated the expression of DDAH1 nor that of DDAH2
[8]
  levels of nitrogen oxides (NOx) in cultured endothelial cells: dose-dependently reduced
HMVECs [9]
  expression of total eNOS and active eNOS (phospho-eNOS): downregulated
[10]
  NOx released from isolated human saphenous veins: significantly inhibited
Mouse thoracic aorta
  contraction to phenylephrine (PE): enhanced the contraction to phenylephrine
  endothelium independent vasorelaxation to sodium nitroprusside: did not effect
  relaxation to acetylcholine (ACh): blunted the relaxation to acetylcholine

## COc1ccnc(C[S+]([O-])c2nc3ccc(OC(F)F)cc3[nH]2)c1OC (stereo not shown) [Pantoprazole, pantoprazole]
DDAH
  inhibition of DDAH in high throughput screen: more than 30%

## COCCNC(N)=NCCC[C@H](N)C(=O)O [L-257]
rhDDAH1 [6]
  reversibility of inhibition of DDAH enzymatic activity upon dilution: complete reversibility upon dilution
[2]; control DDAH inhibitor
  effect on intracellular ADMA: increased ADMA
[10]
  NOx released from isolated human saphenous veins: significantly inhibited

## COc1ccc2nc([S@@+]([O-])Cc3ncc(C)c(OC)c3C)[nH]c2c1 [Esomeprazole, esomeprazole]
[1]; [11]
  IC50: 52 ± 5 µM
[2]
  increase of intracellular ADMA compared to vehicle control: ~ 30%
